Experimental data collected from several papers.
Each line is one published result; the experiments were not run side by side.
Target: Mitogen-activated protein kinase kinase kinase kinase 4 (MAP4K4, Homo sapiens, UniProt O95819)

CC(C)(C)c1nc(-c2cccc(NS(=O)(=O)c3c(F)cccc3F)c2F)c(-c2ccnc(N)n2)s1
remaining activity (enzyme activity, inhibitor, radiometric; 1 µM): 95%

N#CCCc1ccc2c(c1)-c1[nH]c3ccc([N+](=O)[O-])cc3c1CC(=O)N2
remaining signal (cell-free assay; 0.5 µM): 6.82%

COc1cc2ncnc(Nc3ccc(Oc4ccccc4)c(C)c3C)c2cc1OC
inhibition (enzyme activity, inhibitor; 1 µM): -3%

O=C(Nc1cnn(-c2csc(C(=O)NC3COC3)c2)c1)Nc1ccccc1Cl
remaining activity (enzyme activity, inhibitor; 5 µM): 81.1%

CCCCN(CCCC)C(=O)CN1C[C@H](c2cc(OC)c3c(c2)OCO3)[C@@H](C(=O)O)[C@@H]1CC(C)(C)CCC
remaining binding (cell-free assay, competition with immobilised ligand; 1 µM): 100%

CCCS(=O)(=O)Nc1ccc(F)c(C(=O)c2c[nH]c3ncc(-c4ccc(Cl)cc4)cc23)c1F
inhibition (enzyme activity, inhibitor; 1 µM): < 10%

Cc1ccc(C(=O)NCc2ccsc2)cc1C#Cc1cn(C(C)C)c2ncnc(N)c12
activity vs control (enzyme activity, inhibitor; 1 µM): 146%

CO[C@@H](C)c1c(Nc2ccc([C@H](N(C)C(=O)C3CCS(=O)(=O)CC3)C(F)(F)F)cc2)cnc2cc(Cl)nn12
remaining binding (cell-free assay, competition with immobilised ligand; 1 µM): 100%

Cc1sc(C(=O)NC2COC2)cc1-n1cc(NC(=O)Nc2c(F)cccc2Cl)cn1
remaining activity (enzyme activity, inhibitor; 10 µM): 93.4%

CC(C)(O)[C@H]1CC[C@H](Nc2ccc3ncc(-c4cccc(C(F)(F)F)c4)n3n2)CC1
remaining activity (enzyme activity, inhibitor; 1 µM): 90.6%

O=C1Nc2ccc(Cl)cc2C1=Cc1cc(Cl)c(O)c(Cl)c1
remaining signal (cell-free assay; 0.5 µM): 4.48%

O=C(NC[C@@H]1[C@H]2CN(C(=O)OCc3cc(C(F)(F)F)cc(C(F)(F)F)c3)C[C@@H]12)c1ccc2[nH]nnc2c1
remaining binding (cell-free assay, competition with immobilised ligand; 1 µM): 100%

COc1cc2c(N3CCN(C(=O)Nc4ccc(OC(C)C)cc4)CC3)ncnc2cc1OCCCN1CCCCC1
remaining signal (cell-free assay; 0.5 µM): 96.6%

CSc1nc(C)c(-c2ccnc(Nc3ccc(N4CCOCC4)cc3)c2)[nH]1
inhibition (enzyme activity, inhibitor; 10 µM): 77.9%

O=C(O)c1cc(-c2ccc(C3CCNCC3)cc2)c2ccc(-c3ccc(C(F)(F)F)cc3)cc2c1
remaining binding (cell-free assay, competition with immobilised ligand; 1 µM): 87%

O=C1NC(=O)c2cc(Nc3ccc(F)cc3)c(Nc3ccc(F)cc3)cc21
remaining signal (cell-free assay; 0.5 µM): 91.2%

CN(C(=O)c1ccccc1)c1cc(N(C)c2ccc3c(c2)CCc2ccc(C(=O)NCCN4CCOCC4)cc2C3=O)ccc1F
remaining binding (cell-free assay, competition with immobilised ligand; 1 µM): 100%

Nc1nc(Nc2ccc(S(N)(=O)=O)cc2)nn1C(=O)c1c(F)cccc1F
remaining signal (cell-free assay; 0.5 µM): 83.8%
